Key:
[1] = folding enthalpy; higher = less favourable; fluorescence melt of hairpins on a sequencing array, two-state fit; conditions: sodium 0.088 M
Procedure, shortened: (§1)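 Cy3 fluorescence of library hairpins on a sequenced MiSeq flow cell, with annealed Cy3 and quencher oligos, was imaged in 50 mM Na-HEPES pH 8.0, 25 mM NaCl in 2.5 °C steps up to 60 °C. Signals were normalised to pre-quench Cy3 and to control variants. Melting temperature and folding enthalpy came from bootstrapped two-state fits, inverse-variance combined over four replicates. Fitted temperatures were raised by 9.35 °C to match UV melts.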

[2] = melting temperature; fluorescence melt of hairpins on a sequencing array, two-state fit, raised by 9.35 °C to match UV melts; conditions: sodium 0.088 M
Procedure, shortened: as §1

Row | Sequence | folding enthalpy [1] | Tm [2]
1 | GATCTTGATAAAGATC ((((((....)))))) | -171 kJ/mol | 52.1 °C
2 | GATCTTGCGAAAGATC ((((((....)))))) | -193 kJ/mol | 50.6 °C
3 | GATCTTGCTCAAGATC ((((((....)))))) | -165 kJ/mol | 48.3 °C
4 | GATCTTGCTGAAGATC ((((((....)))))) | -131 kJ/mol | 43.2 °C
5 | GATCTTGGAAAAGATC ((((((....)))))) | -138 kJ/mol | 49 °C
6 | GATCTTGGAAACAGGATC ((((.((....)).)))) | -120 kJ/mol | 39.1 °C
7 | GATCTTGGCCAAGATC ((((((....)))))) | -239 kJ/mol | 54.8 °C
8 | GATCTTGGGAAAGATC ((((((....)))))) | -139 kJ/mol | 49.1 °C
9 | GATCTTGGGGAAGATC ((((((....)))))) | -122 kJ/mol | 40.8 °C
10 | GATCTTGGTAAGATC ((((((...)))))) | -121 kJ/mol | 43.2 °C
11 | GATCTTGGTCAAGATC ((((((....)))))) | -154 kJ/mol | 48.9 °C
12 | GATCTTGGTTAAGATC ((((((....)))))) | -128 kJ/mol | 43.7 °C
13 | GATCTTGTACAAGATC ((((((....)))))) | -181 kJ/mol | 51.7 °C
14 | GATCTTGTATAAGATC ((((((....)))))) | -158 kJ/mol | 50.5 °C
15 | GATCTTGTGAAGATC ((((((...)))))) | -121 kJ/mol | 42.4 °C
16 | GATCTTGTTCAAGATC ((((((....)))))) | -181 kJ/mol | 49.1 °C
17 | GATCTTGTTGAAGATC ((((((....)))))) | -114 kJ/mol | 45 °C
18 | GATCTTTAAAAGATC ((((((...)))))) | -96.3 kJ/mol | 39.9 °C
19 | GATCTTTACAAAGATC ((((((....)))))) | -142 kJ/mol | 46.5 °C
20 | GATCTTTACGAAGATC ((((((....)))))) | -135 kJ/mol | 45.3 °C
21 | GATCTTTACTAAGATC ((((((....)))))) | -159 kJ/mol | 45 °C
22 | GATCTTTAGAAAGATC ((((((....)))))) | -130 kJ/mol | 40.6 °C
23 | GATCTTTAGCAAGATC ((((((....)))))) | -118 kJ/mol | 37.1 °C
24 | GATCTTTAGGAAGATC ((((((....)))))) | -119 kJ/mol | 42.6 °C

Row | Sequence | folding enthalpy [1] | Tm [2]
25 | GATCTTTAGTAAGATC ((((((....)))))) | -125 kJ/mol | 40 °C
26 | GATCTTTATTAAGATC ((((((....)))))) | -143 kJ/mol | 43.5 °C
27 | GATCTTTCAAAGATC ((((((...)))))) | -119 kJ/mol | 44.5 °C
28 | GATCTTTCATAAGATC ((((((....)))))) | -131 kJ/mol | 44.8 °C
29 | GATCTTTCTAAGATC ((((((...)))))) | -143 kJ/mol | 45.2 °C
30 | GATCTTTCTTAAGATC ((((((....)))))) | -156 kJ/mol | 44.9 °C
31 | GATCTTTGAAAGATC ((((((...)))))) | -108 kJ/mol | 38.1 °C
32 | GATCTTTGGAAGATC ((((((...)))))) | -111 kJ/mol | 41.2 °C
33 | GATCTTTGGTAAGATC ((((((....)))))) | -129 kJ/mol | 42.5 °C
34 | GATCTTTTATAAGATC ((((((....)))))) | -144 kJ/mol | 44.1 °C
35 | GATCTTTTCAAGATC ((((((...)))))) | -152 kJ/mol | 47.7 °C
36 | GATCTTTTCCAAGATC ((((((....)))))) | -151 kJ/mol | 42.9 °C
37 | GATCTTTTCGAAGATC ((((((....)))))) | -140 kJ/mol | 46.4 °C
38 | GATCTTTTTTAAGATC ((((((....)))))) | -147 kJ/mol | 45.2 °C
39 | GATGAACGAAAGTTGATC (((.(((....))).))) | -94.9 kJ/mol | 38.1 °C
40 | GATGAACGAAAGTTTATC (((.(((....))).))) | -123 kJ/mol | 44.6 °C
41 | GATGAAGCGAAAGCTATC (((..(((....)))))) | -43.4 kJ/mol | 28.4 °C
42 | GATGAAGGAAACTTCACC (.(((((....))))).) | -55.4 kJ/mol | 32.2 °C
43 | GATGACCGAAAGGTTATC (((.(((....))).))) | -151 kJ/mol | 51 °C
44 | GATGACGAAAGTCAAATC ((((((....)))..))) | -49.4 kJ/mol | 34.6 °C
45 | GATGACGAAAGTCATATC ((((((....)))..))) | -58.5 kJ/mol | 50 °C
46 | GATGACGAAAGTCCTATC ((((((....)))..))) | -40.3 kJ/mol | 24 °C
47 | GATGACGAAAGTCGGATC ((((((....)))..))) | -56 kJ/mol | 34.3 °C
48 | GATGACGAAAGTCTAATC ((((((....)))..))) | -50.2 kJ/mol | 29.9 °C

Row | Sequence | folding enthalpy [1] | Tm [2]
49 | GATGACGAAAGTCTGATC ((((((....)))..))) | -50.4 kJ/mol | 33.1 °C
50 | GATGACGCGAAAGCGATC (((..(((....)))))) | -36.1 kJ/mol | 35 °C
51 | GATGACGGAAACGCCATC ((((.((....)).)))) | -135 kJ/mol | 48.3 °C
52 | GATGACGGAAACGTCACC (.(((((....))))).) | -61.3 kJ/mol | 40 °C
53 | GATGACGGAAACGTTGTC ((..(((....)))..)) | -119 kJ/mol | 36.1 °C
54 | GATGAGGGAAACCTTATC (((.(((....))).))) | -121 kJ/mol | 35.7 °C
55 | GATGATGAAAATCATC ((((((....)))))) | -121 kJ/mol | 51.2 °C
56 | GATGCACGAAAGTGTATC (((.(((....))).))) | -133 kJ/mol | 54.2 °C
57 | GATGCCCGAAAGGGGATC (((.(((....))).))) | -91.5 kJ/mol | 59 °C
58 | GATGCCCGAAAGGGTATC (((.(((....))).))) | -125 kJ/mol | 58.2 °C
59 | GATGCCGAAAGGCATATC ((((((....)))..))) | -45.9 kJ/mol | 55.7 °C
60 | GATGCCGAAAGGCCATC ((((((....))).))) | -59.3 kJ/mol | 46.9 °C
61 | GATGCCGAAAGGCGATC ((((((....))).))) | -63.1 kJ/mol | 50.6 °C
62 | GATGCCGAAAGGCTATC ((((((....))).))) | -54.9 kJ/mol | 43.4 °C
63 | GATGCCGCGAAAGCGATC (((..(((....)))))) | -30.8 kJ/mol | 28 °C
64 | GATGCCGGAAACAGCATC (((((.(....).))))) | -154 kJ/mol | 46 °C
65 | GATGCCGGAAACGACACC (.((.((....)).)).) | -56.7 kJ/mol | 24.4 °C
66 | GATGCGGGAAACCACACC (.((.((....)).)).) | -51.9 kJ/mol | 26.7 °C
67 | GATGCGGGAAACCACATC ((((.((....)).)))) | -150 kJ/mol | 44.8 °C
68 | GATGCTGAAAAGCATC ((((((....)))))) | -164 kJ/mol | 63 °C
69 | GATGCTGGAAACAGCACC (.(((((....))))).) | -60.2 kJ/mol | 39.4 °C
70 | GATGCTGGAAACAGCGTC ((.((((....)))).)) | -166 kJ/mol | 54.5 °C

Reference: the array DNA melting data of Ke et al. (doi:10.1101/2024.01.08.574731)
